Experimental findings from ChEMBL document CHEMBL3632527 (J Med Chem, 2015) are described below.

Each structure is given as a SMILES string. Activity calls are given as the source filed them. The rule behind the calls is not given here.

For data set [1], the system named is T98G. The data set is described as follows: Cytotoxicity against human T98G cells assessed as cell viability in the presence of PK11195 after 48 hrs by cell titer blue staining based fluorescence method.
The test system of data set [2] is T98G. The data set is described as follows: Cytotoxicity against human T98G cells assessed as cell viability after 48 hrs by cell titer blue staining based fluorescence method.
Data set [3] concerns the target T1, Translocator protein (Homo sapiens, UniProt P30536). The data set is described as follows: Displacement of [3H]PK11195 from TSPO in human T98G cell membranes incubated for 90 mins by competition radioligand binding assay. Background: Displacement assays read how much labelled ligand stays bound in the presence of the test substance.
Data set [4] deals with T1, Translocator protein. Nature of the data set: Displacement of [3H]PK11195 from TSPO in human HEK293T cell membranes incubated for 90 mins by competition radioligand binding assay. More on the design: species or system HEK-293T.
In data set [5] the test system is T98G. Nature of the data set: Potentiation of antiproliferative activity of PK11195 at 10 uM against human T98G cells incubated for 48 hrs by BrdU enzyme-linked immunosorbent assay. In kind it is functional, cell-based.
In data set [6] the test system is T98G. Nature of the data set: Antiproliferative activity against human T98G cells at 1 to 100 uM incubated for 48 hrs by BrdU enzyme-linked immunosorbent assay. The data set is classed as functional, cell-based. The method, boiled down:
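Basal proliferation of T98G human glioma cells, which carry the Ala147 TSPO genotype without the rs6971 polymorphism, was measured with compounds alone at 1–100 μM.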

Data set [7] relates to T98G. The data set is described as follows: Potentiation of antiproliferative activity of PK11195 against human T98G cells incubated for 48 hrs by BrdU enzyme-linked immunosorbent assay. The data set is classed as functional, cell-based.
Data set [8] has as its system T98G. The data set is described as follows: Potentiation of antiproliferative activity of PK11195 at 100 uM against human T98G cells incubated for 48 hrs by BrdU enzyme-linked immunosorbent assay. The data set is classed as functional, cell-based.
Data set [9] concerns T98G. Nature of the data set: Potentiation of antiproliferative activity of PK11195 at 62.5 uM against human T98G cells incubated for 48 hrs by BrdU enzyme-linked immunosorbent assay. In kind it is functional, cell-based.

T1 sequence (P30536 whole entry): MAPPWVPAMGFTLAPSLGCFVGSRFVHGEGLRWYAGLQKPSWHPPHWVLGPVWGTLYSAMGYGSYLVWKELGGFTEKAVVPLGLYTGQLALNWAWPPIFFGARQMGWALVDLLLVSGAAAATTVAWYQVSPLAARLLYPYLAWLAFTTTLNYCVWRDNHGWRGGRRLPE

As usually defined, the Ki is the equilibrium dissociation constant of an inhibitor or competing ligand from its target. The low end stands for a stronger hold on the target, the high end for a looser hold on the target. The EC50 is the concentration at which the effect is half-maximal. Regarding `CCN(CC)C(=O)Cn1c(-c2ccc(OC)cc2)cc2c(C)cc(C)cc21`, the Activity result in the data set with T98G [1] and in the data set on T98G [2] was “Non-toxic” in each case. The Ki on Translocator protein [3] worked out at 806 nM; on Translocator protein [4] it was 28.1 nM. The result with T98G [5] was Active. The result in the data set with T98G [6] was inactive. For the same compound, the EC50 in the data set on T98G [7] worked out at 14700 nM.

Consider `CCN(CC)C(=O)Cn1c(-c2ccc(OC)cc2)nc2c(C)cc(C)nc21`, for which the Activity result with T98G [1] and in the data set on T98G [2] was “Non-toxic” in each case. Besides, the outcome with T98G [8] and with T98G [6] was inactive. The Ki was determined as 144 nM at Translocator protein [3] and 29.1 nM on Translocator protein [4].

As to `CCN(CC)C(=O)Cn1c(-c2ccc(OC)cc2)nc2c(C)nc(C)nc21`, the Activity result in the data set with T98G [1] and in the data set on T98G [2] was “Non-toxic” in each case. The result with T98G [8] and in the data set with T98G [6] was inactive. For the same compound, the Ki on Translocator protein [3] and on Translocator protein [4] was more than 10000 nM throughout.

For the compound `CCN(CC)C(=O)Cn1c(-c2ccc(OC)cc2)nc2c(C)cc(C)cc21`, the outcome in the data set with T98G [9] was Active. The Activity result in the data set with T98G [1] and with T98G [2] was “Non-toxic” each time. The Ki on Translocator protein [3] is 398 nM; at Translocator protein [4] it was 224 nM. The outcome with T98G [6] was inactive.

As for `CCN(CC)C(=O)Cc1c(-c2ccc(OC)cc2)nn2c(C)cc(C)nc12`, the Activity result in the data set on T98G [1] and in the data set on T98G [2] was “Non-toxic” each time. The outcome with T98G [8] and with T98G [6] was inactive.
